Data published in ChEMBL document CHEMBL4477209, “Indole-2-carboxamide-based MmpL3 Inhibitors Show Exceptional Antitubercular Activity in an Animal Model of Tuberculosis Infection” (J Med Chem, 2016).
Converted amounts (≈) assume the structure as drawn. The source made the active and inactive calls. The calls are words filed in the database; no cut-off is given here.

Columns and labels:
[1] = test system: Mycobacterium tuberculosis H37Rv; test: Inhibition of MmpL3 in clinical isolates of drug sensitive Mycobacterium tuberculosis H37Rv after 7 to 14 days by alamar blue assay
[2] = test system: Mycobacterium tuberculosis; test: Inhibition of MmpL3 in clinical isolates of drug sensitive Mycobacterium tuberculosis V4207 after 7 to 14 days by alamar blue assay
Cytochrome P450 2D6 = Cytochrome P450 2D6 (Homo sapiens, UniProt P10635); test: Inhibition of CYP2D6 (unknown origin); format: ADME
[3] = Permeability across apical to basolateral side in human Caco2 cells; format: ADME, cell-based; conditions: Caco-2, read-out: permeability
[4] = Permeability across basolateral to apical side in human Caco2 cells; format: ADME, cell-based; conditions: Caco-2, read-out: permeability
[5] = molecular target: T1, Nuclear receptor subfamily 1 group I member 2 (Homo sapiens, UniProt O75469); test: Transactivation of PXR (unknown origin) assessed as upregulation of CYP3A4 at 3 to 8 microg/ml; format: ADME
T1 sequence (O75469 whole entry): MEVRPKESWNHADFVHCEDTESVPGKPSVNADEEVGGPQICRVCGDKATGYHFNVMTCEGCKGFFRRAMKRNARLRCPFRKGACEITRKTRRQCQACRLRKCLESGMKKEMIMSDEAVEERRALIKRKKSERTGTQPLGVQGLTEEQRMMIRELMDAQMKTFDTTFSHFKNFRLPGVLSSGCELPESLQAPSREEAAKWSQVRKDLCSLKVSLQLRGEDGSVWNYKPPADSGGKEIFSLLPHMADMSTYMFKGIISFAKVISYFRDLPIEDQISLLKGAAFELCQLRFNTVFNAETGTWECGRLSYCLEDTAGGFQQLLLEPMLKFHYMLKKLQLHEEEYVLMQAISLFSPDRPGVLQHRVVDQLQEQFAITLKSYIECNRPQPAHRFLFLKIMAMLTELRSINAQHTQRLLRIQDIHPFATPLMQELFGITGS
Method in brief: (§1)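 Nuclear receptor reporter-gene induction assay, with reporters coupled to PXR, CAR or AhR. Compound was tested at 0.1–1, 3 and 8 μg/mL. Positive controls were rifampin for PXR, CITCO for CAR and 3-methylcholanthrene for AhR.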

[6] = molecular target: T2, Nuclear receptor subfamily 1 group I member 3 (Homo sapiens, UniProt Q14994); test: Transactivation of CAR (unknown origin) assessed as upregulation of CYP2B6 at 3 to 8 microg/ml; format: ADME; method in brief: as §1
T2 sequence (Q14994 whole entry): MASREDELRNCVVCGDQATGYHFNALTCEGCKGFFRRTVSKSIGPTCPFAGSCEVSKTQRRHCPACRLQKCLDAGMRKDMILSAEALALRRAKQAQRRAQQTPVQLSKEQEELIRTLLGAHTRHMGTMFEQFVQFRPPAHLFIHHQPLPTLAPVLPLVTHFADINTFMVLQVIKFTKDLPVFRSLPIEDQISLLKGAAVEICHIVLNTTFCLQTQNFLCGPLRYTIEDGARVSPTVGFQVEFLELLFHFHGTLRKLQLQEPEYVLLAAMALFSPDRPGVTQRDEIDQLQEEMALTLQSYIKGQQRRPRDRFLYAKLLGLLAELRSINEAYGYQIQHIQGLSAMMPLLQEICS

[7] = Mutagenicity in Salmonella typhimurium TA98; format: toxicity; conditions: salmonella enterica subsp. enterica serovar typhimurium
[8] = Mutagenicity in Salmonella typhimurium TA100; format: toxicity; conditions: salmonella enterica subsp. enterica serovar typhimurium
[9] = Mutagenicity in Salmonella typhimurium TA1535; format: toxicity; conditions: salmonella enterica subsp. enterica serovar typhimurium
[10] = Mutagenicity in Salmonella typhimurium TA1537; format: toxicity; conditions: salmonella enterica subsp. enterica serovar typhimurium
[11] = Mutagenicity in Salmonella typhimurium TA98 assessed as increase in ratio of revertant colonies at 5000 microg/plate in presence of S9 liver fraction relative to control; format: toxicity, subcellular; conditions: salmonella enterica subsp. enterica serovar typhimurium
Method in brief: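 Bacterial reverse mutation test in S. typhimurium TA98 with S9 liver fraction, at 500 and 5000 μg/plate. Revertant colony count expressed as a ratio to the DMSO solvent control; 2-aminoanthracene as positive control.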

[12] = test system: Mycobacterium tuberculosis; test: Antimycobacterial activity against Mycobacterium tuberculosis H37Rv infected in BALB/c mouse model assessed as reduction in CFU counts in lungs administered daily via oral gavage for 5 days per week measured after 14 to 28 days post dosage relative to control; format: functional, organism-based
Method in brief: (§2)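 Female BALB/c mice, 4-6 weeks old, aerosol-infected with H37Rv (about 10^3 CFU); five mice taken on day 1 for lung implantation CFU. From day 1, 12.5, 25, 50 or 100 mg/kg in 0.5% carboxymethylcellulose by daily oral gavage, 5 days/week. Ethambutol 100 mg/kg as positive control, untreated infected mice as negative, 5 mice per group. Lung homogenates plated on 7H11 selective agar on days 14 and 28.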

[13] = test system: Mycobacterium tuberculosis; test: Antimycobacterial activity against Mycobacterium tuberculosis H37Rv infected in BALB/c mouse model assessed as reduction in CFU counts in lung at 100 mg/kg administered daily via oral gavage for 5 days per week measured after 14 days post dosage relative to control; format: functional; method in brief: as §2
[14] = test system: Mycobacterium tuberculosis; test: Antimycobacterial activity against Mycobacterium tuberculosis H37Rv infected in BALB/c mouse model assessed as reduction in CFU counts in lung at 100 mg/kg administered daily via oral gavage for 5 days per week measured after 28 days post dosage relative to control; format: functional; method in brief: as §2
[15] = test system: Mycobacterium tuberculosis; test: Antimycobacterial activity against Mycobacterium tuberculosis H37Rv infected in BALB/c mouse model assessed as protection against mouse mortality at 12.5 to 100 mg/kg administered daily via oral gavage for 5 days per week measured after 14 to 28 days post dosage; format: functional, organism-based

Cytochrome P450 2D6, sequence (P10635 whole entry): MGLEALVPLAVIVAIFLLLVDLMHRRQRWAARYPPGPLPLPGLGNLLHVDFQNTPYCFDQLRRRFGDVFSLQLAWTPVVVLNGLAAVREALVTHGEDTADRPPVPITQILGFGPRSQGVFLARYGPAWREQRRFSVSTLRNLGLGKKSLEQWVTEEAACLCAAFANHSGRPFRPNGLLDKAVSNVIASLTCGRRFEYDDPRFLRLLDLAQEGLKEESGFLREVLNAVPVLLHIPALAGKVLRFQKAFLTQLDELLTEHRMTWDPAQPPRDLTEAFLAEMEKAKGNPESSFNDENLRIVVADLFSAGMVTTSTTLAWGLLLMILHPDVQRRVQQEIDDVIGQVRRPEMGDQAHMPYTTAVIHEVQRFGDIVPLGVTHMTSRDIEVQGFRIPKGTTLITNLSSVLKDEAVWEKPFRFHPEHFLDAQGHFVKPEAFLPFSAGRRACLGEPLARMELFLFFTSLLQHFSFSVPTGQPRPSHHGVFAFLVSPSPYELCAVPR

C[C@@H]1[C@H]2C[C@@H](C[C@H]1NC(=O)c1cc3c(F)cc(F)cc3[nH]1)C2(C)C
MIC90 [1]: 0.012 µM (≈ 0.00399 µg/mL)
MIC [2]: 23 µM (≈ 7.65 µg/mL)
inhibition (INH) (Cytochrome P450 2D6): 36.6%
Papp A→B [3]: 0.19 ×10⁻⁶ cm/s
Papp B→A [4]: 0.25 ×10⁻⁶ cm/s
Activity [5]: Active
Activity [6]: Active
Activity [7]: Non-Toxic
Activity [8]: Non-Toxic
Activity [9]: Non-Toxic
Activity [10]: Non-Toxic
fold change (FC) [11]: 2
Activity [12]: Dose-dependent effect
Activity [13]: 1.71 log10CFU
Activity [14]: 2.12 log10CFU
Activity [15]: Active
